Consider 7 molecules from article PMC4289021 (Nature, 2014).

In assay [1] the test system is full-length RNF146 or RNF146(RING-WWE). The assay is described as follows: E2~Ub/lysine reactivity assay with UbcH5. Particulars: ligand added to full-length RNF146 or RING-WWE fragment, not RING-only construct. Format: biochemical, human. In short, it runs like this:
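Mouse RNF146(RING-WWE) (residues 30–183), made from a GST-tagged construct with TEV cleavage, or His6-T7-tagged full-length RNF146. UbcH5~Ub was charged by wheat E1 (1.5 μM) with 100 μM E2, 200 μM K0 Ub, 2.5 mM MgCl2 and 2 mM ATP in PBS at 37 °C for 30 min, then SEC-purified. Final: 25 μM E2, 4 or 8 μM E3, ± iso-ADPr. Started with 40 mM L-lysine at 35 °C; sampled 1–15 min; non-reducing SDS-PAGE, Coomassie/Oriole stain.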

The target of assay [2] is T1, TNKS(5ARC) (human, UniProt O95271 173-961).
T1 sequence (looked up): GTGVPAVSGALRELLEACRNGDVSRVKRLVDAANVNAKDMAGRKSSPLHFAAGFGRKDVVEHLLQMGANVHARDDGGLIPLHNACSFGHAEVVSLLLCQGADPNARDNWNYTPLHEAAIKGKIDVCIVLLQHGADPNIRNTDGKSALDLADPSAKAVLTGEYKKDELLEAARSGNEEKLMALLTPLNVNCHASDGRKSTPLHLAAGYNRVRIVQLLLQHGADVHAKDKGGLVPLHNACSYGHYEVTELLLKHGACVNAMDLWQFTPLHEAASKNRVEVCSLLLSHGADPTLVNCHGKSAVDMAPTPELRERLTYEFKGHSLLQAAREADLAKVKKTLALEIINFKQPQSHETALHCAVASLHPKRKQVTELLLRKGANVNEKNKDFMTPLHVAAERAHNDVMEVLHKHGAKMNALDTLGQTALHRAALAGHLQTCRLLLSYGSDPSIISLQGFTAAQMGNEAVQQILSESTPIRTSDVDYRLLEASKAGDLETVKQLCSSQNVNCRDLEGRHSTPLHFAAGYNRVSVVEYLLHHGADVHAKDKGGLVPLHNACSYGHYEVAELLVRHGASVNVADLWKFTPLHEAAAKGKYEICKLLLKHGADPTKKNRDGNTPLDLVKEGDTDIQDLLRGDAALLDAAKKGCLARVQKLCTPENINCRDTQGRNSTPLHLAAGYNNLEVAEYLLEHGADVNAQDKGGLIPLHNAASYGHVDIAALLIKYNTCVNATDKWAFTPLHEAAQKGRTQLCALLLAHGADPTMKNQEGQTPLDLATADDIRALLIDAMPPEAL
The assay is described as follows: pull-down.

Assay [3] concerns the target T1, TNKS(5ARC). The assay can be described thus: SEC-MALS. On the technique in general: In gel filtration, larger molecules generally elute earlier.
In assay [4] the target is T2, Full-length mouse tankyrase-1 (mouse, UniProt Q6PFX9 1-1320).
T2 sequence (looked up): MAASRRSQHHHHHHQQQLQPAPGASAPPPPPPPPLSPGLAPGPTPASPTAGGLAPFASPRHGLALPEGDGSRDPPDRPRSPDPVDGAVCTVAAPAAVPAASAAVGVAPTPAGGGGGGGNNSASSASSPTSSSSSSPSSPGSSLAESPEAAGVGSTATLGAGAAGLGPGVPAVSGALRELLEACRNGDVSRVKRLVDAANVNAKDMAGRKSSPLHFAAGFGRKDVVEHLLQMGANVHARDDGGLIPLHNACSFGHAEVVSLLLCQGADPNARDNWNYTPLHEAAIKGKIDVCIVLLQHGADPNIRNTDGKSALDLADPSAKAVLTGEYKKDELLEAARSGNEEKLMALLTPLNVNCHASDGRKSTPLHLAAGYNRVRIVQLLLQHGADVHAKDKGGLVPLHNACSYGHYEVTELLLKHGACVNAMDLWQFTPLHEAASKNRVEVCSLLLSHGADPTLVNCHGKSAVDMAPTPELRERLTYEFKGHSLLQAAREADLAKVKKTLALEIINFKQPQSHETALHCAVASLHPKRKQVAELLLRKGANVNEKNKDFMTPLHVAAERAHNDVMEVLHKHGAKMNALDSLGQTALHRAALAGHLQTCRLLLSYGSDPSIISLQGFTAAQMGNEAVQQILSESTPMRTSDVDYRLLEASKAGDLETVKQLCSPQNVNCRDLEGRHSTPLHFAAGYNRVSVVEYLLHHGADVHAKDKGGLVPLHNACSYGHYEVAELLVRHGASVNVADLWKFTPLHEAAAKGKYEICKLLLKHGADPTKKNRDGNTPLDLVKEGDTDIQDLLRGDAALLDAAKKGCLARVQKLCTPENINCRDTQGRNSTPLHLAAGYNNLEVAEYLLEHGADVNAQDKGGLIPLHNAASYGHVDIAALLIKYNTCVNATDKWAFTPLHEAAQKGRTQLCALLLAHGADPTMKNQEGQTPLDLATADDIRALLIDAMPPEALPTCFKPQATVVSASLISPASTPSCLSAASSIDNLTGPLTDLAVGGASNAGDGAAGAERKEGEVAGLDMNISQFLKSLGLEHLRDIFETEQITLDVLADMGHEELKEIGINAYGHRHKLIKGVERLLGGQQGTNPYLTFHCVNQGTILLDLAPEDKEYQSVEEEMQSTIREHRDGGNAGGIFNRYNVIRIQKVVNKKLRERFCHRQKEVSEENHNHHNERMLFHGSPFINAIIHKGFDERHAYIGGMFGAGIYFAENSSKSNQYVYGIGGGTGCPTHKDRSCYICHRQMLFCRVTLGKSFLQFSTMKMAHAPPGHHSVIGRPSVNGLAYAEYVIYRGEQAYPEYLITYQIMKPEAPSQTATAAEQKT
The assay is described as follows: pull-down.

For poly(ADP-ribose) [PAR], in assay [1], the “activation of Ub transfer from UbcH5~Ub to lysine” value is given as “robust activation”.

B1: GST-RNF146 G337V/G338V (natural protein, human, UniProt Q9NTX7-2 1-358, looked up)
chain: MAGCGEIDHSINMLPTNRKANESCSNTAPSLTVPECAICLQTCVHPVSLPCKHVFCYLCVKGASWLGKRCALCRQEIPEDFLDKPTLLSPEELKAASRGNGEYAWYYEGRNGWWQYDERTSRELEDAFSKGKKNTEMLIAGFLYVADLENMVQYRRNEHGRRRKIKRDIIDIPKKGVAGLRLDCDANTVNLARESSADGADSVSAQSGASVQPLVSSVRPLTSVDGQLTSPATPSPDASTSLEDSFAHLQLSGDNTAERSHRGEGEEDHESPSSGRVPAPDTSIEETESDASSDSEDVSAVVAQHSLTQQRLLVSNANQTVPDRSDRSGTDRSVAGVVTVSVSVRSRRPDGQCTVTEV
On to B1, for which the binding result with TNKS(5ARC) [2] is reported as “binds”.

B2: His6-T7-RNF146 (full-length) (natural protein, human, UniProt Q9NTX7-2 1-358, looked up)
chain: MAGCGEIDHSINMLPTNRKANESCSNTAPSLTVPECAICLQTCVHPVSLPCKHVFCYLCVKGASWLGKRCALCRQEIPEDFLDKPTLLSPEELKAASRGNGEYAWYYEGRNGWWQYDERTSRELEDAFSKGKKNTEMLIAGFLYVADLENMVQYRRNEHGRRRKIKRDIIDIPKKGVAGLRLDCDANTVNLARESSADGADSVSAQSGASVQPLVSSVRPLTSVDGQLTSPATPSPDASTSLEDSFAHLQLSGDNTAERSHRGEGEEDHESPSSGRVPAPDTSIEETESDASSDSEDVSAVVAQHSLTQQRLLVSNANQTVPDRSDRSGTDRSVAGGGTVSVSVRSRRPDGQCTVTEV
For B2, in the assay with TNKS(5ARC) [3], the binding result was “binds”.

B3: GST-RNF146-R163A (natural protein, human, UniProt Q9NTX7-2 1-358, looked up)
chain: MAGCGEIDHSINMLPTNRKANESCSNTAPSLTVPECAICLQTCVHPVSLPCKHVFCYLCVKGASWLGKRCALCRQEIPEDFLDKPTLLSPEELKAASRGNGEYAWYYEGRNGWWQYDERTSRELEDAFSKGKKNTEMLIAGFLYVADLENMVQYRRNEHGRRAKIKRDIIDIPKKGVAGLRLDCDANTVNLARESSADGADSVSAQSGASVQPLVSSVRPLTSVDGQLTSPATPSPDASTSLEDSFAHLQLSGDNTAERSHRGEGEEDHESPSSGRVPAPDTSIEETESDASSDSEDVSAVVAQHSLTQQRLLVSNANQTVPDRSDRSGTDRSVAGGGTVSVSVRSRRPDGQCTVTEV
Regarding B3, the binding result in assay [4] is “binds”.

B4: GST-RNF146 G199V (natural protein, human, UniProt Q9NTX7-2 1-358, looked up)
chain: MAGCGEIDHSINMLPTNRKANESCSNTAPSLTVPECAICLQTCVHPVSLPCKHVFCYLCVKGASWLGKRCALCRQEIPEDFLDKPTLLSPEELKAASRGNGEYAWYYEGRNGWWQYDERTSRELEDAFSKGKKNTEMLIAGFLYVADLENMVQYRRNEHGRRRKIKRDIIDIPKKGVAGLRLDCDANTVNLARESSADVADSVSAQSGASVQPLVSSVRPLTSVDGQLTSPATPSPDASTSLEDSFAHLQLSGDNTAERSHRGEGEEDHESPSSGRVPAPDTSIEETESDASSDSEDVSAVVAQHSLTQQRLLVSNANQTVPDRSDRSGTDRSVAGGGTVSVSVRSRRPDGQCTVTEV
As for B4, in the assay with TNKS(5ARC) [2], the binding result is recorded as “binds”.

B5: GST-RNF146 (full-length, wt) (natural protein, human, UniProt Q9NTX7-2 1-358, looked up)
chain: MAGCGEIDHSINMLPTNRKANESCSNTAPSLTVPECAICLQTCVHPVSLPCKHVFCYLCVKGASWLGKRCALCRQEIPEDFLDKPTLLSPEELKAASRGNGEYAWYYEGRNGWWQYDERTSRELEDAFSKGKKNTEMLIAGFLYVADLENMVQYRRNEHGRRRKIKRDIIDIPKKGVAGLRLDCDANTVNLARESSADGADSVSAQSGASVQPLVSSVRPLTSVDGQLTSPATPSPDASTSLEDSFAHLQLSGDNTAERSHRGEGEEDHESPSSGRVPAPDTSIEETESDASSDSEDVSAVVAQHSLTQQRLLVSNANQTVPDRSDRSGTDRSVAGGGTVSVSVRSRRPDGQCTVTEV
Take B5: the binding result in the assay with TNKS(5ARC) [2] was “binds”.

B6: GST-RNF146(1–205) (domain or fragment, human, UniProt Q9NTX7-2 1-205, looked up)
chain: MAGCGEIDHSINMLPTNRKANESCSNTAPSLTVPECAICLQTCVHPVSLPCKHVFCYLCVKGASWLGKRCALCRQEIPEDFLDKPTLLSPEELKAASRGNGEYAWYYEGRNGWWQYDERTSRELEDAFSKGKKNTEMLIAGFLYVADLENMVQYRRNEHGRRRKIKRDIIDIPKKGVAGLRLDCDANTVNLARESSADGADSVSA
Regarding B6, in the assay with TNKS(5ARC) [2], the binding result is “binds”.
